Experimental data reported in paper PMC6959537 (Bioorganic & medicinal chemistry, 2015).
Entries after “also recorded” stand apart in the source; their conditions may differ. Read-outs that look alike come from different tables or passages of the source.

Legend:
human TRPV1 = human TRPV1 (Homo sapiens, UniProt Q8NER1); experiment: hTRPV1 antagonism, inhibition of activation by capsaicin; format: cell-based
body temperature = experiment: Body temperature study; format: in vivo, mouse; details: at the given doses, oral
[1] = tested on: capsaicin-induced hypothermia; experiment: Inhibition of capsaicin-induced hypothermia after oral administration; set-up: species or system mouse; details: in vivo
[2] = tested on: CCI-induced cold allodynia; experiment: CCI-induced cold allodynia; format: in vivo; details: mouse, Bennett model, oral, 10 mg/kg
Outline: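 Mice with chronic constriction injury (Bennett model) received test compound orally. Cold allodynia was then scored and expressed as % maximal possible effect. Groups were n = 10, reported as mean ± SEM, and compared with vehicle (p < 0.05).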

[3] = capsaicin 100 nM, FLIPR, hTRPV1 expressed in CHO cells

human TRPV1, sequence (Q8NER1 whole entry): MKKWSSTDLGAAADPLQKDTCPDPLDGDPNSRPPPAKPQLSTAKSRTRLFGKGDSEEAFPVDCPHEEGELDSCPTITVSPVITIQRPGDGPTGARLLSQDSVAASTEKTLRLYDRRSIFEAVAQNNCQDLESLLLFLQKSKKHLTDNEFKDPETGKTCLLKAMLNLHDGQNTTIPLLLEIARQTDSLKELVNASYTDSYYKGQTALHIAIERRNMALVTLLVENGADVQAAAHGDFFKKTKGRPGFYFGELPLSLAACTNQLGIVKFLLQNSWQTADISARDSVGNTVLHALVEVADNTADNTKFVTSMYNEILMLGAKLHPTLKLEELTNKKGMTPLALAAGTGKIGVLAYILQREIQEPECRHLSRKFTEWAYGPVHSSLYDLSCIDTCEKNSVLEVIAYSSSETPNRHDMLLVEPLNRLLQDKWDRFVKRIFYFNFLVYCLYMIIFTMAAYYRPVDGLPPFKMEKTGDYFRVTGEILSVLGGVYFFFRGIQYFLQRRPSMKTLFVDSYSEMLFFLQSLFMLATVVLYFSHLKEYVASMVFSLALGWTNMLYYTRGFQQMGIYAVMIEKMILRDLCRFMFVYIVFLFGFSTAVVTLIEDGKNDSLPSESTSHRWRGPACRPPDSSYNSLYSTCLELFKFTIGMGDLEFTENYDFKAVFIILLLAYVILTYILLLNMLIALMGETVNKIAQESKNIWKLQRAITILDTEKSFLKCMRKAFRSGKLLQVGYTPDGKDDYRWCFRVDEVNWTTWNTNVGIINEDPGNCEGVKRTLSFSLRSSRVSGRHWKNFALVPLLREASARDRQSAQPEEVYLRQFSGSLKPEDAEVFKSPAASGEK

CC(C(=O)NCc1ccc(C(F)(F)F)cc1Cl)c1ccc(NS(C)(=O)=O)c(F)c1 (centres unmarked) [Compound 51, 2-(3-Fluoro-4-methanesulfonylamino-phenyl)-N-(2-chloro-4-trifluoromethyl-benzyl)-propionamide]
hTRPV1 antagonism in words (human TRPV1; [3]): good antagonism

2-(2-Fluoro-4-(methylsulfonamido)phenyl)-N-(2-(4-(4-fluorobenzyl)piperidin-1-yl)-4-(trifluoromethyl)benzyl)propanamide [Compound 20]
Ki (human TRPV1; read-out: Ki (CAP), capsaicin 100 nM, FLIPR, hTRPV1 expressed in CHO cells): 0.4 nM

CC(C(=O)NCc1ccc(C(F)(F)F)cc1SC1CCCC1)c1ccc(NS(C)(=O)=O)c(F)c1 (centres unmarked) [Compound 43, 2-(3-Fluoro-4-(methylsulfonamido)phenyl)-N-(2-cyclopentylthio-4-(trifluoromethyl)-benzyl)propanamide]
Hyperthermia / body temperature effect of compound alone (body temperature): without hyperthermia; also recorded: did not show any hyperthermia; also recorded: thermoneutral | Effect on capsaicin-induced hypothermia in words [1]: blocked capsaicin-induced hypothermia

C[C@H](C(=O)NCc1ccc(C(F)(F)F)cc1SC1CCCCC1)c1ccc(NS(C)(=O)=O)c(F)c1 [Compound 44S]
max antiallodynic efficacy in cold allodynia, MPE [2]: 57 % MPE | Hyperthermia / body temperature effect of compound alone (body temperature): without hyperthermia; also recorded: did not show any hyperthermia; also recorded: thermoneutral | Effect on capsaicin-induced hypothermia in words [1]: blocked capsaicin-induced hypothermia

2-(3-Fluoro-4-(methylsulfonamido)phenyl)-N-(2-cyclopentylthio-4-(trifluoromethyl)-benzyl)propanamide [Compound 49]
hTRPV1 antagonism in words (human TRPV1; [3]): moderate antagonism

CC(C(=O)NCc1ccc(C(F)(F)F)cc1-c1cccnc1)c1ccc(NS(C)(=O)=O)c(F)c1 (centres unmarked) [Compound 62, 2-(3-Fluoro-4-methanesulfonylamino-phenyl)-N-(2-pyridin-3-yl-4-trifluoromethylbe-nzyl)-propionamide]
hTRPV1 antagonism in words (human TRPV1; [3]): weak antagonist

CC(C(=O)NCc1ccc(C(F)(F)F)cc1[N+](=O)[O-])c1ccc(NS(C)(=O)=O)c(F)c1 (centres unmarked) [Compound 52, 2-(3-Fluoro-4-methanesulfonylamino-phenyl)-N-(2-nitro-4-trifluoromethyl-benzyl)-propionamide]
hTRPV1 antagonism in words (human TRPV1; [3]): weak antagonists

CC(C(=O)NCc1ccc(C(F)(F)F)cc1SCCCO)c1ccc(NS(C)(=O)=O)c(F)c1 (centres unmarked) [Compound 42, 2-(3-Fluoro-4-(methylsulfonamido)phenyl)-N-(2-((3-hydroxypropyl)thio)-4-(trifluoro-methyl)benzyl)propanamide]
hTRPV1 antagonism in words (human TRPV1; [3]): loss of activity

CC(C(=O)NCc1ccc(C(F)(F)F)cc1F)c1ccc(NS(C)(=O)=O)c(F)c1 (centres unmarked) [Compound 50, 2-(3-Fluoro-4-methanesulfonylamino-phenyl)-N-(2-fluoro-4-trlfluoromethyl-benzyl)-propioamide]
hTRPV1 antagonism in words (human TRPV1; [3]): weak antagonists

CC(C(=O)NCc1ccc(C(F)(F)F)cc1N1CCOCC1)c1ccc(NS(C)(=O)=O)c(F)c1 (centres unmarked) [Compound 27, 2-(3-Fluoro-4-methanesulfonylamino-phenyl)-N-(2-morpholin-4-yl-4-trifluoromethyl-benzyl)-propionamide]
fold less potent than the corresponding piperidine surrogate (10) (human TRPV1; capsaicin antagonism, versus compound 10): ca. 4 fold

CCCCCCOc1cc(C(F)(F)F)ccc1CNC(=O)C(C)c1ccc(NS(C)(=O)=O)c(F)c1 (centres unmarked) [Compound 31, 2-(3-Fluoro-4-(methylsulfonamido)phenyl)-N-(2-(hexyloxy)-4(trifluoromethyl)benzyl)propanamide]
Ki (human TRPV1): 0.7 to 0.8 nM
